Assay results taken from ChEMBL document CHEMBL2203173 (J Med Chem, 2012).

Legend:
[1] = system: Mus musculus; test: Toxicity in BALB/c nu/nu mouse xenografted with human DMS53 cells assessed as change in brain histology at 4 mg/kg, iv administered for 5 days a week measured after 21 days by hematoxylin and eosin staining method; type: organism-based, DMS-53; parameters: dose 4 mg/kg, route intravenous; conditions: in vivo, 504 h
In short: (§1)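 DMS-53 xenografts in nude mice; dosing started at 100 mm3 tumor volume. Agents given iv via tail vein, 5 days/week for 21 days, vehicle 30% propylene glycol/saline, vehicle-treated controls. Mice sacrificed day 21. Body and organ weights and hematological indices recorded. Spleen, kidney, liver, heart, lungs and brain were stained with H&E, Perls' and Gomori Trichrome and read by an independent veterinary pathologist.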

[2] = system: Mus musculus; test: Toxicity in BALB/c nu/nu mouse xenografted with human DMS53 cells assessed as change in RBC count at 8 mg/kg, iv administered for 5 days a week measured after 21 days; type: organism-based, DMS-53; parameters: dose 8 mg/kg, route intravenous; conditions: in vivo, 504 h
[3] = system: Mus musculus; test: Toxicity in BALB/c nu/nu mouse xenografted with human DMS53 cells assessed as hepatocellular necrosis at 8 mg/kg, iv administered for 5 days a week measured after 21 days by hematoxylin and eosin staining method; type: organism-based, DMS-53; parameters: dose 8 mg/kg, route intravenous; conditions: in vivo, 504 h
In short: (§2)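 Nude mice with DMS-53 xenografts dosed by tail-vein iv injection in 30% propylene glycol/saline, starting at 100 mm3 tumour volume, 5 days/week for 21 days. Spleen, kidney, liver, heart, lungs and brain were stained with H&E, Perls' (Fe loading) and Gomori Trichrome (fibrosis) by standard methods, and an independent veterinary pathologist examined them.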

[4] = system: Mus musculus; test: Toxicity in BALB/c nu/nu mouse xenografted with human DMS53 cells assessed as change in lungs histology at 4 mg/kg, iv administered for 5 days a week measured after 21 days by hematoxylin and eosin staining method; type: organism-based, DMS-53; parameters: dose 4 mg/kg, route intravenous; conditions: in vivo, 504 h; in short: as §1
[5] = system: Mus musculus; test: Toxicity in BALB/c nu/nu mouse xenografted with human DMS53 cells assessed as change in organ weight at 8 mg/kg, iv administered for 5 days a week measured after 21 days; type: organism-based, DMS-53; parameters: dose 8 mg/kg, route intravenous; conditions: in vivo, 504 h
In short: (§3)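 DMS-53 xenograft-bearing nude mice, treatment started at 100 mm3 tumour volume: iv tail-vein dosing in 30% propylene glycol/saline, 5 days/week for 21 days. Organs were weighed at sacrifice and compared with vehicle-control mice.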

[6] = system: Mus musculus; test: Toxicity in BALB/c nu/nu mouse xenografted with human DMS53 cells assessed as change in lungs histology at 8 mg/kg, iv administered for 5 days a week measured after 21 days by hematoxylin and eosin staining method; type: organism-based, DMS-53; parameters: dose 8 mg/kg, route intravenous; conditions: in vivo, 504 h; in short: as §2
[7] = system: Mus musculus; test: Toxicity in BALB/c nu/nu mouse xenografted with human DMS53 cells assessed as change in RBC count at 20 mg/kg, po administered for 3 times a week measured after 20 days; type: organism-based, DMS-53; parameters: dose 20 mg/kg, route oral; conditions: in vivo, 480 h
[8] = system: Mus musculus; test: Toxicity in BALB/c nu/nu mouse xenografted with human DMS53 cells assessed as cardiac fibrosis at 8 mg/kg, iv administered for 5 days a week measured after 21 days by […]; type: organism-based, Heart, DMS-53; parameters: dose 8 mg/kg, route intravenous; conditions: in vivo, 504 h
In short: (§4)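 DMS-53 xenograft nude mice given agents iv by tail vein 5 days/week in 30% propylene glycol/saline for 21 days. At sacrifice, heart sections were stained with Gomori Trichrome to detect fibrosis. Spleen, kidney, liver, heart, lungs and brain were also stained with H&E and Perls' and examined by an independent veterinary pathologist.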

[9] = system: Mus musculus; test: Toxicity in BALB/c nu/nu mouse xenografted with human DMS53 cells assessed as change in hematopoetic cells in splenic red pulp at 8 mg/kg, iv administered for 5 days a week measured after 21 days by hematoxylin and eosin staining method; type: organism-based, DMS-53; parameters: dose 8 mg/kg, route intravenous; conditions: in vivo, 504 h; in short: as §1
[10] = system: Mus musculus; test: Toxicity in BALB/c nu/nu mouse xenografted with human DMS53 cells assessed as change in RBC count at 4 mg/kg, iv administered for 5 days a week measured after 21 days; type: organism-based, DMS-53; parameters: dose 4 mg/kg, route intravenous; conditions: in vivo, 504 h
[11] = system: Mus musculus; test: Toxicity in BALB/c nu/nu mouse xenografted with human DMS53 cells assessed as change in body weight at 8 mg/kg, iv administered for 5 days a week measured after 21 days; type: organism-based, DMS-53; parameters: dose 8 mg/kg, route intravenous; conditions: in vivo, 504 h; in short: as §1
[12] = system: Mus musculus; test: Toxicity in BALB/c nu/nu mouse xenografted with human DMS53 cells assessed as change in platelet count at 8 mg/kg, iv administered for 5 days a week measured after 21 days; type: organism-based, DMS-53; parameters: dose 8 mg/kg, route intravenous; conditions: in vivo, 504 h
In short: (§5)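 Nude mice carrying DMS-53 xenografts (treatment from 100 mm3) received iv tail-vein doses in 30% propylene glycol/saline, 5 days/week for 21 days. Hematological indices (RBC, hemoglobin, hematocrit, reticulocytes, WBC, platelets) were then compared with vehicle controls.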

[13] = system: Mus musculus; test: Toxicity in BALB/c nu/nu mouse xenografted with human DMS53 cells assessed as hepatocellular necrosis at 4 mg/kg, iv administered for 5 days a week measured after 21 days by hematoxylin and eosin staining method; type: organism-based, DMS-53; parameters: dose 4 mg/kg, route intravenous; conditions: in vivo, 504 h; in short: as §2
[14] = system: Mus musculus; test: Toxicity in BALB/c nu/nu mouse xenografted with human DMS53 cells assessed as change in hemoglobin level at 7.5 mg/kg, po administered for 3 times a week measured after 20 days; type: organism-based, DMS-53; parameters: dose 7.5 mg/kg, route oral; conditions: in vivo, 480 h
In short: (§6)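 Nude mice bearing DMS-53 xenografts gavaged 3 times/week for 20 days, vehicle 30% propylene glycol/saline, vehicle controls, n = 6-11 mice/condition. Sacrifice on day 20. Organ weights and hematological indices recorded. Spleen, kidney, liver, heart, lungs and brain examined histologically, hearts stained with Gomori Trichrome for fibrosis.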

[15] = system: Mus musculus; test: Cardiotoxicity in BALB/c nu/nu mouse xenografted with human DMS53 cells at 3 mg/kg, iv administered for 5 days a week measured after 21 days; type: toxicity, organism-based, DMS-53; parameters: dose 3 mg/kg, route intravenous; conditions: in vivo, 504 h; in short: as §4
[16] = system: Mus musculus; test: Toxicity in BALB/c nu/nu mouse xenografted with human DMS53 cells assessed as change in reticulocyte count at 3 mg/kg, iv administered for 5 days a week measured after 21 days; type: organism-based, DMS-53; parameters: dose 3 mg/kg, route intravenous; conditions: in vivo, 504 h; in short: as §5
[17] = system: Mus musculus; test: Toxicity in BALB/c nu/nu mouse xenografted with human DMS53 cells assessed as vacuolation at 6 mg/kg, iv administered for 5 days a week measured after 21 days by hematoxylin and eosin staining method; type: organism-based, DMS-53; parameters: dose 6 mg/kg, route intravenous; conditions: in vivo, 504 h; in short: as §2
[18] = system: Mus musculus; test: Toxicity in BALB/c nu/nu mouse xenografted with human DMS53 cells assessed as hepatocellular fibrosis at 6 mg/kg, iv administered for 5 days a week measured after 21 days by hematoxylin and eosin staining method; type: organism-based, DMS-53; parameters: dose 6 mg/kg, route intravenous; conditions: in vivo, 504 h; in short: as §2
[19] = system: Mus musculus; test: Toxicity in BALB/c nu/nu mouse xenografted with human DMS53 cells assessed as hepatocellular fibrosis at 3 mg/kg, iv administered for 5 days a week measured after 21 days by hematoxylin and eosin staining method; type: organism-based, DMS-53; parameters: dose 3 mg/kg, route intravenous; conditions: in vivo, 504 h; in short: as §2
[20] = system: Mus musculus; test: Toxicity in BALB/c nu/nu mouse xenografted with human DMS53 cells assessed as change in RBC count at 3 mg/kg, iv administered for 5 days a week measured after 21 days; type: organism-based, DMS-53; parameters: dose 3 mg/kg, route intravenous; conditions: in vivo, 504 h
[21] = system: Mus musculus; test: Toxicity in BALB/c nu/nu mouse xenografted with human DMS53 cells assessed as change in lung weight at 10 mg/kg, po administered for 3 times a week measured after 20 days; type: organism-based, DMS-53; parameters: dose 10 mg/kg, route oral; conditions: in vivo, 480 h; in short: as §6
[22] = system: Mus musculus; test: Toxicity in BALB/c nu/nu mouse xenografted with human DMS53 cells assessed as cardiac fibrosis at 6 mg/kg, iv administered for 5 days a week measured after 21 days by […]; type: organism-based, Heart, DMS-53; parameters: dose 6 mg/kg, route intravenous; conditions: in vivo, 504 h; in short: as §4
[23] = system: Mus musculus; test: Toxicity in BALB/c nu/nu mouse xenografted with human DMS53 cells assessed as change in organ weight at 3 mg/kg, iv administered for 5 days a week measured after 21 days; type: organism-based, DMS-53; parameters: dose 3 mg/kg, route intravenous; conditions: in vivo, 504 h; in short: as §3
[24] = system: Mus musculus; test: Toxicity in BALB/c nu/nu mouse xenografted with human DMS53 cells assessed as change in RBC count at 7.5 mg/kg, po administered for 3 times a week measured after 20 days; type: organism-based, DMS-53; parameters: dose 7.5 mg/kg, route oral; conditions: in vivo, 480 h
[25] = system: Mus musculus; test: Toxicity in BALB/c nu/nu mouse xenografted with human DMS53 cells assessed as vacuolation at 3 mg/kg, iv administered for 5 days a week measured after 21 days by hematoxylin and eosin staining method; type: organism-based, DMS-53; parameters: dose 3 mg/kg, route intravenous; conditions: in vivo, 504 h; in short: as §2

Measured: Activity

CN(C(=S)NN=C(c1ccccn1)c1ccccn1)C1CCCCC1.Cl
Non-toxic: [1] | [3] | [4] | [6] | [7] | [8] | [9] | [10] | [11] | [12] | [13]
Toxic: [2] | [5]

CCN(C)C(=S)NN=C(c1ccccn1)c1ccccn1.Cl
Non-toxic: [15] | [16] | [18] | [19] | [20] | [22] | [24] | [25]
Toxic: [14] | [17] | [21] | [23]
